Assay results as given in ChEMBL document CHEMBL1153988 (J Med Chem, 2009).
Active and inactive are the calls of the source. The rule behind the calls is not given here.

Experiments:
[1] = tested on: Rattus norvegicus; test: Anticonvulsant activity in albino Sprague-Dawley rat assessed as protection against maximal electroshock-induced seizures at 50 mg/kg, po after 15 mins; assay type: functional
Outline: (§1)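 Adult male Sprague-Dawley albino rats (100-150 g) dosed orally with compound suspended in 0.5% methylcellulose (0.04 mL per 10 g). Maximal electroshock challenge at the stated time. Protection is scored in 25% steps as the fraction of animals protected, with neurotoxicity recorded in parallel.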

[2] = tested on: Mus musculus; test: Anticonvulsant activity in CF1 albino mouse assessed as protection against maximal electroshock-induced seizures at 30 mg/kg, ip after 4 hrs; assay type: functional, organism-based; set-up: dose 30 mg/kg
Outline: (§2)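 Adult male CF no. 1 albino mice (18-25 g). Test compound suspended in 0.5% methylcellulose and given intraperitoneally at 0.01 mL/g body weight. Maximal electroshock challenge at the stated time. Read-out is the number of animals protected over the number tested; neurotoxicity is scored in parallel.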

[3] = tested on: Mus musculus; test: Anticonvulsant activity in CF1 albino mouse assessed as protection against scMet-induced seizures at 100 mg/kg, ip after 0.5 hrs; assay type: functional, organism-based; set-up: dose 100 mg/kg
Outline: (§3)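 Adult male CF no. 1 albino mice (18-25 g) dosed intraperitoneally with compound suspended in 0.5% methylcellulose (0.01 mL/g). Convulsant challenge given subcutaneously as a 0.85% pentylenetetrazol solution in 0.9% saline. Read-out is animals protected over animals tested, with neurotoxicity scored in parallel.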

[4] = tested on: Mus musculus; test: Neurotoxicity in CF1 albino mouse at 300 mg/kg, ip after 4 hrs; assay type: toxicity, organism-based; set-up: dose 300 mg/kg, route intraperitoneal; settings: in vivo
Outline: (§4)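 Male CF no. 1 albino mice (18-25 g) received a single ip dose as a suspension in 0.5% methylcellulose. The read-out was the number of animals showing neurotoxicity (minimal motor impairment) over the number tested.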

[5] = tested on: Mus musculus; test: Neurotoxicity in CF1 albino mouse at 30 mg/kg, ip after 4 hrs; assay type: toxicity, organism-based; set-up: dose 30 mg/kg, route intraperitoneal; settings: in vivo; outline: as §4
[6] = tested on: Mus musculus; test: Neurotoxicity in CF1 albino mouse at 100 mg/kg, ip after 4 hrs; assay type: toxicity, organism-based; set-up: dose 100 mg/kg, route intraperitoneal; settings: in vivo; outline: as §4
[7] = tested on: Rattus norvegicus; test: Anticonvulsant activity in albino Sprague-Dawley rat assessed as protection against maximal electroshock-induced seizures at 50 mg/kg, po after 4 hrs; assay type: functional, organism-based; set-up: dose 50 mg/kg; outline: as §1
[8] = tested on: Mus musculus; test: Anticonvulsant activity in CF1 albino mouse assessed as protection against scMet-induced seizures at 300 mg/kg, ip after 0.5 hrs; assay type: functional, organism-based; set-up: dose 300 mg/kg; outline: as §3
[9] = tested on: Mus musculus; test: Anticonvulsant activity in CF1 albino mouse assessed as protection against scMet-induced seizures at 100 mg/kg, ip after 4 hrs; assay type: functional, organism-based; set-up: dose 100 mg/kg; outline: as §3
[10] = tested on: Rattus norvegicus; test: Anticonvulsant activity in albino Sprague-Dawley rat assessed as protection against maximal electroshock-induced seizures at 50 mg/kg, po after 1 hr; assay type: functional; outline: as §1
[11] = tested on: Mus musculus; test: Anticonvulsant activity in CF1 albino mouse assessed as protection against scMet-induced seizures at 30 mg/kg, ip after 0.5 hrs; assay type: functional, organism-based; set-up: dose 30 mg/kg; outline: as §3
[12] = tested on: Rattus norvegicus; test: Anticonvulsant activity in albino Sprague-Dawley rat assessed as protection against maximal electroshock-induced seizures at 50 mg/kg, po after 30 mins; assay type: functional; outline: as §1
[13] = tested on: Rattus norvegicus; test: Anticonvulsant activity in po dosed albino Sprague-Dawley rat assessed as protection against scMet-induced seizures; assay type: functional
Outline: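 Male Sprague-Dawley albino rats (100-150 g) were dosed orally in 0.5% methylcellulose and tested by MES or by sc pentylenetetrazol (2.82% in 0.9% saline). Doses were varied to give 3-4 points between 0% and 100% protection. ED50 and 95% confidence intervals came from probit analysis.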

[14] = tested on: Mus musculus; test: Anticonvulsant activity in CF1 albino mouse assessed as protection against maximal electroshock-induced seizures at 100 mg/kg, ip after 0.5 hrs; assay type: functional, organism-based; set-up: dose 100 mg/kg; outline: as §2
[15] = species on record: Rattus norvegicus; test: Protective index, ratio of TD50 for albino Sprague-Dawley rat to ED50 for scMet-induced albino Sprague-Dawley rat seizure model; assay type: functional
Outline: (§5)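 Protective index is the rat TD50 (minimal motor impairment) divided by the ED50 in the MES or sc pentylenetetrazol test. Male Sprague-Dawley rats were dosed orally in 0.5% methylcellulose, and both values came from probit analysis.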

[16] = tested on: Rattus norvegicus; test: Neurotoxicity in albino Sprague-Dawley rat assessed as minimal motor impairment at 200 mg/kg, po; assay type: toxicity, organism-based; set-up: dose 200 mg/kg, route oral; settings: in vivo
Outline: (§6)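 Neurotoxicity was scored in male Sprague-Dawley albino rats (100-150 g) dosed orally with a suspension in 0.5% methylcellulose. The read-out was the fraction of animals showing neurotoxicity (minimal motor impairment).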

[17] = tested on: Rattus norvegicus; test: Anticonvulsant activity in albino Sprague-Dawley rat assessed as protection against scMet-induced seizures at 50 mg/kg, po after 30 mins; assay type: functional
Outline: (§7)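 Male Sprague-Dawley albino rats (100-150 g) were given the compound orally as a suspension in 0.5% methylcellulose. Seizures were induced by subcutaneous pentylenetetrazol, dissolved in 0.9% saline as a 2.82% solution. The read-out was animals protected over animals tested.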

[18] = tested on: Rattus norvegicus; test: Anticonvulsant activity in albino Sprague-Dawley rat assessed as protection against scMet-induced seizures at 50 mg/kg, po after 15 mins; assay type: functional; outline: as §7
[19] = tested on: Mus musculus; test: Anticonvulsant activity in CF1 albino mouse assessed as protection against maximal electroshock-induced seizures at 300 mg/kg, ip after 4 hrs; assay type: functional, organism-based; set-up: dose 300 mg/kg; outline: as §2
[20] = tested on: Mus musculus; test: Anticonvulsant activity in CF1 albino mouse assessed as protection against maximal electroshock-induced seizures at 30 mg/kg, ip after 0.5 hrs; assay type: functional, organism-based; set-up: dose 30 mg/kg; outline: as §2
[21] = tested on: Mus musculus; test: Anticonvulsant activity in CF1 albino mouse assessed as protection against scMet-induced seizures at 300 mg/kg, ip after 4 hrs; assay type: functional, organism-based; set-up: dose 300 mg/kg; outline: as §3
[22] = tested on: Rattus norvegicus; test: Anticonvulsant activity in albino Sprague-Dawley rat assessed as protection against scMet-induced seizures at 50 mg/kg, po after 2 hrs; assay type: functional; outline: as §7
[23] = tested on: Rattus norvegicus; test: Anticonvulsant activity in po dosed albino Sprague-Dawley rat assessed as protection against maximal electroshock-induced seizures; assay type: functional
[24] = tested on: Mus musculus; test: Anticonvulsant activity in CF1 albino mouse assessed as protection against maximal electroshock-induced seizures at 300 mg/kg, ip after 0.5 hrs; assay type: functional, organism-based; set-up: dose 300 mg/kg; outline: as §2
[25] = tested on: Rattus norvegicus; test: Anticonvulsant activity in albino Sprague-Dawley rat assessed as protection against scMet-induced seizures at 50 mg/kg, po; assay type: functional, organism-based; set-up: dose 50 mg/kg; outline: as §7
[26] = tested on: Mus musculus; test: Anticonvulsant activity in CF1 albino mouse assessed as protection against scMet-induced seizures at 30 mg/kg, ip after 4 hrs; assay type: functional, organism-based; set-up: dose 30 mg/kg; outline: as §3
[27] = tested on: Mus musculus; test: Neurotoxicity in CF1 albino mouse at 300 mg/kg, ip after 0.5 hrs; assay type: toxicity, organism-based; set-up: dose 300 mg/kg, route intraperitoneal; settings: in vivo; outline: as §4
[28] = tested on: Mus musculus; test: Neurotoxicity in CF1 albino mouse at 30 mg/kg, ip after 0.5 hrs; assay type: toxicity, organism-based; set-up: dose 30 mg/kg, route intraperitoneal; settings: in vivo; outline: as §4
[29] = tested on: Rattus norvegicus; test: Anticonvulsant activity in albino Sprague-Dawley rat assessed as protection against scMet-induced seizures at 50 mg/kg, po after 1 hr; assay type: functional; outline: as §7
[30] = tested on: Rattus norvegicus; test: Neurotoxicity in albino Sprague-Dawley rat at 50 mg/kg, po; assay type: toxicity, organism-based; set-up: dose 50 mg/kg, route oral; settings: in vivo; outline: as §6
[31] = species on record: Rattus norvegicus; test: Protective index, ratio of TD50 for albino Sprague-Dawley rat to ED50 for maximal electroshock-induced albino Sprague-Dawley rat seizure model; assay type: functional; outline: as §5
[32] = tested on: Rattus norvegicus; test: Anticonvulsant activity in albino Sprague-Dawley rat assessed as protection against maximal electroshock-induced seizures at 50 mg/kg, po after 2 hrs; assay type: functional; outline: as §1
[33] = tested on: Mus musculus; test: Anticonvulsant activity in CF1 albino mouse assessed as protection against maximal electroshock-induced seizures at 100 mg/kg, ip after 4 hrs; assay type: functional, organism-based; set-up: dose 100 mg/kg; outline: as §2
[34] = tested on: Rattus norvegicus; test: Anticonvulsant activity in albino Sprague-Dawley rat assessed as protection against scMet-induced seizures at 50 mg/kg, po after 4 hrs; assay type: functional; outline: as §7
[35] = Neurotoxicity in po dosed albino Sprague-Dawley rat assessed as minimal motor impairment; assay type: toxicity, organism-based; settings: in vivo
Outline: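 Rats: male Sprague-Dawley (100-150 g), oral dosing in 0.5% methylcellulose. Doses were varied to give four points between no minimal motor impairment and all animals impaired. TD50 and 95% confidence intervals came from probit analysis.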

CC1(C)C(C)(C)C1(Cl)C(N)=O
Activity [1]: 25% | Activity [2]: Non-toxic | Activity [3]: Non-toxic | Activity [4]: Non-toxic | Activity [5]: Non-toxic | Activity [6]: Non-toxic | Activity [7]: inactive | Activity [8]: Toxic | Activity [9]: Non-toxic | Activity [10]: 75% | Activity [11]: Non-toxic | Activity [12]: 25% | ED50 [13]: 27 mg/kg | Activity [14]: Non-toxic | PI [15]: >7.8 | Activity [16]: Non-toxic | Activity [17]: 50% | Activity [18]: inactive | Activity [19]: Non-toxic | Activity [20]: Non-toxic | Activity [21]: Non-toxic | Activity [22]: 25% | ED50 [23]: 97 mg/kg | Activity [24]: Toxic | Activity [25]: Active | Activity [26]: Non-toxic | Activity [27]: Toxic | Activity [28]: Non-toxic | Activity [29]: 50% | Activity [30]: Not Active | PI [31]: >2.1 | Activity [32]: 75% | Activity [33]: Non-toxic | Activity [34]: inactive | TD50 [35]: > 200 mg/kg
